Data set [1] has as its system VRSA strains. Briefly: MIC versus VRSA clinical isolates. It counts as cell-based, Staphylococcus aureus. As to conditions: five clinical isolates of VRSA.
In data set [2] the test system is S. aureus LAC yceI::Tn pLL39_yceI3. Briefly: MIC. Type of data set: cell-based, Staphylococcus aureus. As to conditions: genotype yceI::Tn pLL39_yceI3, LAC background.
The test system of data set [3] is LAC. In words: MIC. It counts as cell-based, Staphylococcus aureus. The conditions noted are these: genotype LAC. The method in brief: (§1)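 Overnight cultures were grown in 5 mL Mueller-Hinton at 37 °C with shaking at 200 rpm. They were diluted 1/1000 into 96-well plates holding serial dilutions of test compound in Mueller-Hinton broth. Plates were sealed against drying and incubated statically at 37 °C for 18 h before reading. All strains are isogenic and in the LAC background.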

Data set [4] concerns MRSA COL strain. Briefly: Mouse peritonitis-sepsis model. It counts as in vivo, Staphylococcus aureus. As to conditions: single dose 24 mg/kg intraperitoneal, 1 h post-infection.
For data set [5], the system named is LAC yceI::Tn azoR4 pCM28_azoR. Briefly: MIC. It counts as cell-based, Staphylococcus aureus. The method, boiled down:
as §1

In data set [6] the test system is S. aureus LAC pLL39_yceI1. In words: MIC. It counts as cell-based, Staphylococcus aureus. As to conditions: genotype pLL39_yceI1, LAC background.
Data set [7] has as its system LAC yceI::Tn. In words: MIC. The conditions noted are these: genotype yceI::Tn, LAC background. It counts as cell-based, Staphylococcus aureus. The method in brief:
as §1

For data set [8], the system named is S. aureus LAC pLL39_yceI2. Briefly: MIC. It counts as cell-based, Staphylococcus aureus. As to conditions: genotype pLL39_yceI2, LAC background.
Data set [9] deals with S. aureus LAC pLL39_yceI3. In words: MIC. It counts as cell-based, Staphylococcus aureus. The conditions noted are these: genotype pLL39_yceI3, LAC background.
Data set [10] relates to MRSA strain LAC. Briefly: Selection of spontaneous resistant mutants, frequency. It counts as cell-based, Staphylococcus aureus. As to conditions: 8x MIC, 3 d incubation.
For data set [11], the system named is LAC yceI::Tn pCM28. In words: MIC. It counts as cell-based, Staphylococcus aureus. The method in brief: as §1
For data set [12], the system named is S. aureus LAC pLL39_yceI. Briefly: MIC. It counts as cell-based, Staphylococcus aureus. The conditions noted are these: genotype pLL39_yceI, LAC background.
Data set [13] deals with LAC yceI::Tn azoR4 pCM28. Briefly: MIC. Type of data set: cell-based, Staphylococcus aureus. The method in brief:
as §1

The test system of data set [14] is Vero cells. Type of data set: cell-based. As to conditions: 72 h.
Data set [15] relates to MRSA ATCC 43300. In words: MIC, drug susceptibility assay. As to conditions: 18 h, 37 °C, visual inspection. Type of data set: cell-based, Staphylococcus aureus.
Data set [16] relates to LAC yceI::Tn azoR1 pCM28_azoR. Briefly: MIC. Type of data set: cell-based, Staphylococcus aureus. The method in brief: as §1
The subject of data set [17] is LAC yceI::Tn strain. Briefly: Selection of spontaneous resistant mutants, frequency. It counts as cell-based, Staphylococcus aureus.
In data set [18] the test system is S. aureus (ATCC 43300). Briefly: Nitric oxide release assay, DAF-FM diacetate. Type of data set: cell-based, Staphylococcus aureus. The conditions noted are these: 100 μM, over 2 h; positive control DEA-NONOate. The method, boiled down: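 ATCC 43300 in Mueller-Hinton medium at OD600 0.2 was loaded with 10 μM DAF-FM diacetate for 30 min in the dark. Cells were then exposed to 100 μM test compound or 100 μM DEA-NONOate for 120 min. Controls were medium alone, bacteria alone, and bacteria with dye. Fluorescence (ex 495/em 515 nm) was read in triplicate.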

In data set [19] the test system is MSSA ATCC 25923. Briefly: MIC, drug susceptibility assay. Type of data set: cell-based, Staphylococcus aureus. As to conditions: 18 h, 37 °C, visual inspection.

The structures appear in SMILES notation. Values after ≈ are worked out from the molar mass of the structure shown. Values joined by “and” are separate entries in the source; they are usually repeats but may differ in a detail not shown here. Equal values may be shown once.

One may read the MIC as the least concentration at which growth counts as inhibited. High values mean weaker potency, low ones greater potency. Broadly, the CC50 is the concentration that lowers cell viability or growth by half. As for `O=C(Nc1cc(Cl)cc2cccnc12)c1ccc([N+](=O)[O-])s1` [JSF-3151], in [1], the “MIC versus VRSA compared to MRSA” value is “even greater potency”. Also, the MIC in data set [2] is 50 mg/L (≈ 150 µM); in data set [3], 1.5 mg/L (≈ 4.49 µM); in data set [5], 1.5 mg/L (≈ 4.49 µM); in [6], 50 mg/L (≈ 150 µM); in [7], 0.78 mg/L (≈ 2.34 µM); in data set [8] it was 50 mg/L (≈ 150 µM). For the same molecule, the MIC in [9] came out at 50 mg/L (≈ 150 µM); in data set [11] it was 0.78 mg/L (≈ 2.34 µM); in [12] it was 6.2 mg/L (≈ 18.6 µM); in data set [13], 25 mg/L (≈ 74.9 µM); in data set [16], 3.1 mg/L (≈ 9.29 µM). In addition, the “mice surviving 3 d post-administration” value in [4] was 2 out of 12. Also, in data set [4], the “survival 3 d post-administration” value is reported as 16.7%. The “frequency of resistant mutants” value in data set [10] is listed as 6 x 10^−8. Moreover, the “Vero cell CC50” value in data set [14] was more than 50 mg/L. Further, the CC50 in data set [14] (read-out: Vero cell CC50) was more than 150 µM. For the same molecule, the “MRSA ATCC 43300 MIC” value was 4.0 μg/mL and 12 μM in data set [15]; 4.0 μg/mL and 12 μM in [15] (listed as Z296972134 (3151)). The “frequency of heritable resistance” value in data set [17] is recorded as “approximately 3 x 10^−8”. Further, in [18], the “intrabacterial NO• release (DAF-FM)” value was “neither DAF-FM (over 2 h) nor the Griess reagent (over 48 h) evidenced NO• production”. Besides, the “MSSA ATCC 25923 MIC” value in [19] was 1.6 μg/mL and 4.8 μM; in data set [19] (listed as Z296972134 (3151)) it was 1.6 μg/mL and 4.8 μM.

These data come from article PMC8591627 (ACS infectious diseases, 2021).
